Screens from PubChem.
Only some compounds are listed: those with a hit (about 2.9% of all), similar ones and a draw of the others.
T cruzi inh: blocks replication of Trypanosoma cruzi; T. cruzi beta-gal in NIH3T3, luminescence, 90 h; inhibition, % (no concentration beside the values); actives 1.4% (n = 300,000);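 active = mean inhibition across valid replicates above about 55%, limit read from the data; inconclusive = mean below that limit but half or more replicates reach it; inactive = mean below it, under half of replicates reach it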;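 also: signal also drops with host cell toxicity which is not excluded here; higher percent means less beta-gal luminescence so fewer parasites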
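Incubation – ≥90 h infection period, 3 h prior cell attachment · System – NIH/3T3 fibroblasts plus reporter T. cruzi · Doses – compound pinned at 50 nL/well, DMSO · Read-out basis – percent inhibition of parasite-derived β-gal signal · Signal – luminescent β-galactosidase signal after 60 min lysis · Also added – 5000 T. cruzi trypomastigotes/well · Medium – Low-serum DMEM with 2% FBS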
TAG inh: triacylglycerol accumulation inhibition. H9c2 cells, Nile Red lipid (TAG) fluorescence; cells loaded with 200 µM oleic acid. inhibition, % at 12.5 µM. actives 0.66% (n = 230,000);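 active = pattern-corrected inhibition of lipid staining of at least 50% with the nuclear-stain viability signal not falling by more than 50%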
PG9 Ab binder: binds the HIV-1 gp120 antibody PG9 | TR-FRET gp120-PG9 antibody binding | inhibition, % at 6.7 µM | actives 0.43% (n = 360,000); in the data active = inhibition above about 8.5%
NR1D1 modulator: modulates human Rev-erb alpha binding to DNA; P20393; Rev-erbα–FITC-DNA binding, fluorescence polarization, 90 min; activity, % at 10 µM; actives 0.79% (n = 370,000); AID 1259318;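 active = activity above about 14%, limit read from the data; passing the limit was not always enough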
Target sequence (P20393 whole entry, looked up): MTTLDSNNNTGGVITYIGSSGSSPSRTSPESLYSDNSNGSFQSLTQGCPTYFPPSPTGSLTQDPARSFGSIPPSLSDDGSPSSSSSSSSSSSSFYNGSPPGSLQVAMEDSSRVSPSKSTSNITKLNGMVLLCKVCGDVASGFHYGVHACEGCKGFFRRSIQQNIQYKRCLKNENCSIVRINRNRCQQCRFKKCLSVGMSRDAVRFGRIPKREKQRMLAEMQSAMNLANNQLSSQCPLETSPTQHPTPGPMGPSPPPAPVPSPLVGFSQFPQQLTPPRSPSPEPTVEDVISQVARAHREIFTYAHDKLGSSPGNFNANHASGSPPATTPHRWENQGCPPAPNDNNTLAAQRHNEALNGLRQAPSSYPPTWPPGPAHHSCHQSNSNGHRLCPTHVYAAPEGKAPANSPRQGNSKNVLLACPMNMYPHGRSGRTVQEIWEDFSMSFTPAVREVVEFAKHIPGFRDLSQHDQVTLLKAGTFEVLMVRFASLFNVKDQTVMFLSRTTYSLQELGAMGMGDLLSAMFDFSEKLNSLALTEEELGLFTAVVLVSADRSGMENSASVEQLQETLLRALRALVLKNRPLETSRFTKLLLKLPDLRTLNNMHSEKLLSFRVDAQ
iPSC survival up: enhancers of human iPSC single-cell survival; hiPSC single-cell survival, ATPlite luminescence; 100% = ROCK inhibitor wells, 0% = DMSO; survival enhancement, % at 20 µM; actives 0.044% (n = 360,000); in the data active = survival enhancement above about 18%;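 also: cells exposed to compounds for 16 hours before the ATP read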
beta cell repl: inducers of beta-cell replication in MIN6 cells; actives 0.29% (n = 330,000); MIN6 cells proliferation, ATPlite luminescence, 48 h; cells starved in 0.2% serum; 100% = growth in 10% serum; proliferation, % at 10 µM;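 active = compounds whose signal lies at least 3.5 SD above the mean of all wells on their plate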
Of the large screens only hits and unclear results are named; the others gave an inactive call.

COc1ccccc1-c1cc(C(F)(F)F)nc(NCc2cccs2)n1	none (no result: TAG inh)
COc1ccc(/C=C2\CCn3c2nc2ccccc2c3=O)cc1OC	none (no result: PG9 Ab binder, NR1D1 modulator)
Cc1ccccc1OCCCCCn1ccnc1	T cruzi inh 67 (no result: TAG inh)
O=C(Nc1cnn(Cc2ccc(F)cc2)c1)c1cc(-c2cccs2)on1	none (no result: TAG inh, PG9 Ab binder)
O=C(C#Cc1ccccc1)c1ccccc1	TAG inh 63.9 (no result: T cruzi inh, beta cell repl)
CCC(C)Oc1cc(-c2ccnc(Nc3cccc(Cl)c3)n2)ccn1 (centres undefined)	T cruzi inh 57
Cc1ccnc(NC(=O)Cc2ccc([N+](=O)[O-])cc2)c1	none
CC1CCN(C(=O)c2[nH]cnc2C(=O)NCC(=O)OC(C)(C)C)CC1	iPSC survival up 26
Cc1cccc(CSC2=CS(=O)(=O)c3ccccc3N2)c1	none
Cc1ccc(-c2cc(C(F)F)nc(NCc3cccnc3)n2)cc1	T cruzi inh 59.8
COc1ccc(S(=O)(=O)N2CCCCCC2)cc1C(=O)Nc1cc(C)ccn1	none (no result: T cruzi inh)
CCCCC(=O)NC(c1cccc([N+](=O)[O-])c1)c1ccc2cccnc2c1O (centres undefined)	TAG inh 76 (no result: T cruzi inh, beta cell repl)
COC(=O)c1c(NC(=O)c2ccc([N+](=O)[O-])o2)sc2c1CCN(C(C)C)C2	TAG inh 59
COc1ccc(NC(=O)C2CCC(=O)N2S(=O)(=O)c2ccc(C)cc2)cc1Cl (centres undefined)	none (no result: TAG inh)
Nc1nc2n(n1)C(c1cccs1)CC(c1ccc(Br)cc1)N2 (centres undefined)	T cruzi inh 74
Nc1cccc(S(=O)(=O)c2ccc(N)c(N)c2)c1	none (no result: TAG inh)
COc1cc(-c2noc(C)c2C(=O)NCCc2c[nH]c3ccccc23)cc(OC)c1OC	none
CCOC(=O)c1[nH]c(C)c(C(=O)N(CC)CC)c1C	none (no result: TAG inh)
c1ccc(-c2ccc(-c3ccccc3)[nH]2)cc1	none (no result: T cruzi inh, beta cell repl)
COc1cc(NC(=O)COC(=O)/C=C/c2c(C)nn(-c3ccc(F)cc3)c2Cl)cc(OC)c1	T cruzi inh 60
O=[N+]([O-])c1ccc(Sc2nc3ccccc3o2)c([N+](=O)[O-])c1	T cruzi inh 55 (no result: TAG inh)
CCC1CCCCN1CCCNC(=O)c1csc2c1CCCCC2 (centres undefined)	none (no result: TAG inh)
N#Cc1cnn(-c2nc(SCc3ccccc3)nc3sc4c(c23)CCCC4)c1N	T cruzi inh 59.6
CC(C)n1nccc1N(Cc1ccc(Cl)cc1)S(=O)(=O)c1ccccc1	none (no result: TAG inh)
C/C(=N\NC(=O)c1c[nH]c2ccccc12)c1ccccn1	T cruzi inh 82
O=C(Nc1cccc(-n2cnnn2)c1)c1cc2ccccc2o1	none
CCCCN(C)S(=O)(=O)c1ccc(C(=O)Nc2nnc(-c3cccs3)o2)cc1	T cruzi inh 57.2 (no result: TAG inh, PG9 Ab binder, NR1D1 modulator, iPSC survival up)
CCN1CCN(c2cc(C)c3cc(NC(=S)N4CCCCC4)ccc3n2)CC1	T cruzi inh 58
CCNC(=S)N1CCN(c2ccc([N+](=O)[O-])cc2)CC1	none
CC(C)c1cc(=O)oc2c3c4c(cc12)CCCN4CCC3	none (no result: TAG inh)
C=C1SC(Nc2c(C)cc(C)cc2C)=NC12CCCCC2	T cruzi inh 67.5
Clc1ccc(OCCOCCN2CCc3ccccc3C2)c(Cl)c1	T cruzi inh 59 (no result: TAG inh)
COc1ccc(-c2ccc(SCC(=O)NC3CCCCC3)nn2)cc1	none (no result: TAG inh)
Cc1cccc(OCCCCCn2ccnc2)c1	T cruzi inh 57
Cc1ccc(-n2cc(CN3CCC(CO)(Cc4cccc(C(F)(F)F)c4)CC3)cn2)cc1	T cruzi inh 61 (no result: TAG inh)
CCCC(=O)NC(c1ccc(OC)cc1)c1ccc2cccnc2c1O (centres undefined)	T cruzi inh 74
O=C1c2cccc3c(N4CCCCC4)ccc(c23)C(=O)N1c1ccccn1	none
COc1cc(SC)ccc1C(=O)OCC(=O)NC1CCCC1	none
N#CC(C(=O)OC1CCCCC1)c1nc2ccccc2nc1N1CCCCC1 (centres undefined)	T cruzi inh 67 (no result: TAG inh, iPSC survival up)
O=C(Nc1cccc(NC(=O)c2ccc([N+](=O)[O-])o2)c1)c1ccco1	none (no result: TAG inh)
NC(=S)Cc1nc(-c2ccccc2)cs1	none (no result: TAG inh)
COc1ccc(C2CC(c3ccccc3)=NN2C(=O)COC(=O)c2cccc(S(=O)(=O)N3CCOCC3)c2)cc1 (centres undefined)	T cruzi inh 72
CCOC(=O)N/N=C(/C)c1ccc([N+](=O)[O-])o1	T cruzi inh 57.5 (no result: TAG inh)
O=C(Cc1ccc([N+](=O)[O-])cc1)Nc1cc(C(F)(F)F)cc(C(F)(F)F)c1	T cruzi inh 70.4
Nc1ccc(C(=O)NCC2(c3ccccc3)CCCC2)cc1	none (no result: T cruzi inh)
CCCn1c(SCC(=O)N2c3ccccc3Sc3ccccc32)nc2ccccc21	T cruzi inh 57
Clc1ccccc1OCCCn1ccnc1	none
Cc1cc(=O)oc2cc(OCC3CC(c4ccc(N(C)C)cc4)=NO3)ccc12 (centres undefined)	none
COc1cc(C(CCN2CCCC2)c2c(OC)cc(OC)c3c(-c4ccccc4)cc(=O)oc23)cc(OC)c1OC (centres undefined)	T cruzi inh 57.6
COc1ccc(C(CCN)Cc2ccccc2)cc1 (centres undefined)	T cruzi inh 89.4
CC1=CC(c2ccccc2)n2nc(N3C(=O)CCC3=O)nc2N1 (centres undefined)	none
CC(=O)NC(c1ccc(C(C)C)cc1)c1ccc2cccnc2c1O (centres undefined)	T cruzi inh 56 (no result: TAG inh)
Cn1cc(C(=O)NC2CCCCCCC2)c(=O)c2cc(S(=O)(=O)N3CCCC3)ccc21	none
Cc1ccc(-c2ccc(/C=N\NC(=O)c3cc4c(ccc5ccccc54)o3)o2)cc1[N+](=O)[O-]	TAG inh 64
CCOC(=O)c1c(NC(=S)Nc2ccc(OC)cc2)sc2c1CCCCC2	none (no result: TAG inh)
O=C(CSc1cccc[n+]1[O-])Nc1ccccc1C(F)(F)F	none (no result: T cruzi inh)
CN(C)CC/C=C1/c2ccccc2Sc2ccc(Cl)cc21	none
COc1ccc(-c2cc3ccccc3oc2=O)cc1NC(=O)c1ccc([N+](=O)[O-])o1	T cruzi inh 56 (no result: TAG inh)
Cc1ccc(C(=O)N(Cc2cccnc2)Cc2cc3cc(C)ccc3n3nnnc23)cc1	T cruzi inh 67
